Assay results from the EternaBench riboswitch data.

Tests used:
[1] = system: MS2 coat protein; test: apparent Kd, MS2 coat protein; higher = weaker binding; RNA-MaP array; theophylline 2 mM where present
How it was run: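 Designs were transcribed by stalled E. coli RNA polymerase on Illumina sequencing-chip clusters. They were titrated with SNAP-549-labelled MS2 coat protein from 0.7 or 1.5 nM, doubling to 3 µM, in 100 mM Tris-HCl pH 7.5, 80 mM KCl, 4 mM MgCl2, BSA, DTT, yeast tRNA and Tween-20, without and then with constant ligand. The apparent Kd is the median of filtered per-cluster fits after normalisation of green signal to red-channel RNA signal and control-cluster median Fmax.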

[2] = system: MS2 coat protein; test: apparent Kd, MS2 coat protein; higher = weaker binding; RNA-MaP array
How it was run: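 Designed RNAs were transcribed on an Illumina sequencing chip from sequenced DNA templates. They were incubated at room temperature with fluorescently labeled MS2 coat protein at 1.5 nM to 3 μM, for 0.8–1.5 h at the lowest to 10–20 min at the highest concentrations, in Tris-HCl pH 7.5 buffer with KCl, MgCl2, BSA, DTT, tRNA and Tween20, with or without input ligand. Apparent Kd is the median of per-cluster binding-curve fits. Designs measured on fewer than 10 clusters were excluded.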

[3] = designed as: ON switch for theophylline, no ligand
[4] = ligand present: theophylline, designed as: ON switch for theophylline
[5] = designed as: OFF switch for theophylline, no ligand
[6] = ligand present: theophylline, designed as: OFF switch for theophylline
[7] = designed as: OFF switch for flavin mononucleotide, no ligand
[8] = ligand present: flavin mononucleotide, designed as: OFF switch for flavin mononucleotide
[9] = designed as: ON switch for flavin mononucleotide, no ligand
[10] = ligand present: flavin mononucleotide, designed as: ON switch for flavin mononucleotide

Sequence | apparent Kd [2, 7] | apparent Kd [2, 8] | apparent Kd [2, 9] | apparent Kd [2, 10] | further results
CGAUCUUUCGAAAGAAGGAUCGAGUCUGAUACCAGAGACGAAAGUCUCCCUUGGCAGCAGUGCCAACAUGAGGAUCACCCAUGUU | – | – | – | – | apparent Kd [1, 3]: 15.8 nM; apparent Kd [1, 4]: 15.5 nM
AGAAUAACACAUGAGGAUCACCCAUGUGAUACCAGCUAGGAAACUAGCCCUUGGCAGCACAUAAGGUGAUCCAGCUGCCAAGAAU | – | – | – | – | apparent Kd [1, 5]: 137 nM; apparent Kd [1, 6]: 74.9 nM
UAUAUAUAUAUUGAUACCAGCAGAGAAAACAUAUAUCCUAACAUGAGGAUCACCCAUGUAUGCCCUUGGCAGCGAUAUAUAUAUA | – | – | – | – | apparent Kd [1, 5]: 26 nM; apparent Kd [1, 6]: 32.3 nM
CUAUAAGUAACUGAUACCAGUGUACUGACAUGAGGAUCACCCAUGUUGGGUUUUGUUGUACACCCUUGGCAGCAGAAUCUUGUAG | – | – | – | – | apparent Kd [1, 5]: 62.1 nM; apparent Kd [1, 6]: 85 nM
CUCGGUUGAUCCUAGCUGCCGAGAGGUGAUACCAGCAUCGAAAGAUGCCCUUGGCAGCACCAACAUGAGGAUCACCCAUGUAAUA | – | – | – | – | apparent Kd [1, 3]: 55.1 nM; apparent Kd [1, 4]: 483 nM
AUUAUCAUGGUCAUAUAUAUAUCGUCAGAUACCAGACUAGAUAUAGUCCCUUGGCAGCUGUUACAUGAGGAUCACCCAUGUUAUA | – | – | – | – | apparent Kd [1, 5]: 138 nM; apparent Kd [1, 6]: 47.8 nM
UCUUUCUAUGUAGAUACCAGCAUGUUAUAUUUCUAAUGACAUGAGGAUCACCCAUGUAAAUGCCCUUGGCAGCUACAUUUUCUUU | – | – | – | – | apparent Kd [1, 3]: 23.1 nM; apparent Kd [1, 4]: 16 nM
GCCAGACAUGAGGAUCACCCAUGUAGCGAUACCAGCUCUGUUGUGAGCCCUUGGCAGCGCACUGGCAUCGUAGGUGAUCCAAUAA | – | – | – | – | apparent Kd [1, 3]: 75.2 nM; apparent Kd [1, 4]: 187 nM
ACCUACGUAGGAUAUACGCAUCGUGGACCGCAUGCCCGUGCACAUGAGGAUCACCCAUGUAGAAGGACGUACGC | 17.1 nM | 22.6 nM | – | – | –
ACAUGAUGCUAGAAGGGCACACAUGAGGAUCACCCAUGUCGAACGAUUCUUCGGGACUAUCGCAUGCAGGAUAUAGCUAAAUCG | – | – | 13.2 nM | 8.24 nM | –
UAGUAACAUGAGGAUCACCCAUGUCAGGAUAUGAGGUCUACGGCAUAAGCGAAUCGGGUCAGAAGGGACAUAAC | 20.4 nM | 16.9 nM | – | – | –
GCUUUAUUCUAGAAGGCUUAUCAUGCAUAAUGUCUAGAAGUUCAGACAUGAGGAUCACCCAUGUAAGAGGAUAUAGCGUAAAGU | 26.9 nM | 31.3 nM | – | – | –
ACUAUACAUGAGGAUCACCCAUGUGGUCACAUAUGAGGAUAUAUGCGGCUGUCCCGGUCAAUAGAAGGCAUAUUUA | – | – | 52 nM | 53.5 nM | –
GCUGAUCAACCCUAGGAUAUCACCCAUACCACAUGAGGAUCACCCAUGUCGGGUUGCUAUGUGGCUGAGAAGGAGGUGCACUAUAC | – | – | 23 nM | 8.76 nM | –
UACAUUCGUCAGGAUAUCCAUCAGCCAGGCCUCGGAGAAGGGACUACAUGAGGAUCACCCAUGUGUAACCUCGU | 40.4 nM | 88.8 nM | – | – | –
AGAAAGAAUCAGAAGGCAGAGAUGUCUAUCUACUGAGGAUAUGAAUGACAUGAGGAUCACCCAUGUUGUCAGGCCAGGCCCAAC | – | – | 7.78 nM | 9.75 nM | –
UAUAAACAGCCUGGUUACUCGUCGCGCUUGCGAGGACCGGUACGGCCGCCACUCGACCCAUCACAUGAGGAUCACCCAUGUCCCA | – | – | – | – | apparent Kd ([2]; designed as: OFF switch for tryptophan, no ligand): 31.7 nM
GGACAUUGUCCUAUUCACAUGAGGAUCACCCAUGUCACAACUAGAAGGGAGCGAUAACAAUUUCCUCAGGAUAUAGUUCGCGGC | – | – | 28.2 nM | 24.7 nM | –
UACCAUAGACCAGUUAGCGACACAUGAGGAUCACCCAUGUAGAGAAGGUGCUCUAUCUUAAGACGCAAGGAUAUCUGCAUUAUA | 20.3 nM | 21.9 nM | – | – | –
UGUAACACAGGAUAUACAUAGGCCAGCCACUGACUCAGGUCACAUGAGGAUCACCCAUGUAGAAGGGUGCUGAA | 116 nM | 84.1 nM | – | – | –
AUAGCCAAACAAGGAUAUACGCGCGUCACAGAAAAUGGGACAUGAGGAUCACCCAUGUGGGAAGAGUAGAAGGUGUUUCCAGAU | 251 nM | 147 nM | – | – | –
CUCCCACAUGAGGAUCACCCAUGUAUGAAAAUACAAGGAUAUGGCGUCCUGAUUAGCGGCCCAGAAGGUGUGCUUU | – | – | 114 nM | 70.2 nM | –
UCUUUAAGCACAGGAUAUUGGUACAUGAGGAUCACCCAUGUGGAUCGUACUACCUCUCCACCGGACAAGAAGGGUGCGCCUACG | – | – | 172 nM | 125 nM | –
UUGUAACAUGAGGAUCACCCAUGUAUGAACUAACAAGGAUAUGCGUGAGUCAGAUAAGACGCAGAAGGUGUCAGAU | – | – | 10.3 nM | 7.55 nM | –
AAGAACCAGAUAGGAUAUCCGUUUAAAUCACAAGGAGAAGGAUCAAAUACAAAACAUGAGGAUCACCCAUGUGGAAGAUAGCUA | – | – | 33.2 nM | 18.7 nM | –
AAAACUUAUCAGAAGGAACGCACUCAACCGUUGUUAGGAUAUGAUCACCUAACAUGAGGAUCACCCAUGUUCACAGUAGGAGAC | – | – | 130 nM | 89.5 nM | –

Sequence | apparent Kd [2, 7] | apparent Kd [2, 8] | apparent Kd [2, 9] | apparent Kd [2, 10] | further results
GAAGUCGCCGAGAAGGGAGCGAAACUCUCUAUCACAUGAGGAUCACCCAUGUAGUUCUCGUGAGCUCAGGAUAUCGUCGAACGC | 14.5 nM | 10.5 nM | – | – | –
AAGAGUGUGAGAGGAUAUGCUUACCCAUAUCACAUGAGGAUCACCCAUGUCGGCGAUUGUAUUAUGCAGAAGGCUCAAGGACUC | – | – | 18.3 nM | 9.8 nM | –
UACCGACAUGAGGAUCACCCAUGUACUGCGCUUGGAGGAUAUCGGCUUGAUUUUGCGCGUCGAGAAGGCCAACCUA | – | – | 12.2 nM | 10.2 nM | –
CCAGUUACCAGAGGAUAUGAUUCCAGAGUUAAGGGUAUUCACAUGAGGAUCACCCAUGUGCUCCUUCAGAAGGCUGAUAACCCG | 39.8 nM | 49.4 nM | – | – | –
AACUCCACCGCAGGAUAUCCGGUCUCUCUGUAGACGACAUGAGGAUCACCCAUGUAUCCGGGAAUGGAGAAGGGCGGUGCUCCU | 16.4 nM | 13 nM | – | – | –
GGGCGCCGAGGAUAUCACAGGAGUAACAUGAGGAUCACCCAUGUAUCAGUGGGCGUAAUAUGAGAAGGCGGUGGUU | 85.5 nM | 43.5 nM | – | – | –
GGUUCUUGUUGACGUUUAUACAUGAGGAUCACCCAUGUUGCGCAGGAUAUUUCACAUUGAUAGAGAAAGAAGGGCGAUGUACGU | – | – | 10.4 nM | 8.68 nM | –
AAGUGACAUGAGGAUCACCCAUGUGAGGAUAUGGCUGAACAGAAAUAUGGGAAAAGAGCCAGAAGGCACGCCGG | 62.3 nM | 112 nM | – | – | –
CGUUCAGAUCAUGAUAACAUGAGGAUCACCCAUGUGGAAUAAUAGGAUAUGGAGAACAAAAUUAACCAGAAGGAUUAUAACAAA | – | – | 70 nM | 44.9 nM | –
ACACAGUCAGGAUAUACACAAAAUCUCAGUCUAGUAAGUAAACAUGAGGAUCACCCAUGUAGAAGGGACUUUAA | 6.95 nM | 7.79 nM | – | – | –
UCGCUGUAAGAGAAGGGCUCUGCAUGAGCACAUGAGGAUCACCCAUGUAAGAUCCUAAAGUACGAGCAGGAUAUCUCCGAGUGG | 106 nM | 77.3 nM | – | – | –
CGGUGGUGAGGAUAUCAAAUGUGGAAGGAGAAGACACCCAGUGAGAAGGCACAUGAGGAUCACCCAUGUACAGC | 10.7 nM | 6 nM | – | – | –
CAAUAACAGAAAGGAUAUGGGCUCGAUACAUGAGGAUCACCCAUGUCUCCGUCAACGCUCAGUGCCCAGAAGGUUCCGCAGAAU | – | – | 34 nM | 20.2 nM | –
ACCUAAUAAGGAUAUACGAAAGAGCCACCUGUAAACAACCGACAUGAGGAUCACCCAUGUAGAAGGUAUUAGGU | 4.32 nM | 9.47 nM | – | – | –
UGUGCCUAGUAGAAGGCGCCGACUCGCUCACGGCGAGGAUAUACUACUCAGGGCACAUGAGGAUCACCCAUGUGUGAUUCGUAA | 103 nM | 23.1 nM | – | – | –
CCUCGAACGGCAGGAUAUAUUGGUCAAAAUUCUAUAGAAGGGCCUCUCCCUGGAACAUGAGGAUCACCCAUGUGCGCACUUGUG | – | – | 57.4 nM | 61.9 nM | –
CUGUUACAUGAGGAUCACCCAUGUUUUUGGUUAAGAGGAUAUGGCACAUGGUUAAACGUUCCAGAAGGCUUUGCAC | – | – | 11.8 nM | 8.94 nM | –
AUGUAGUCGGUAGGAUAUACGAGUCUGAUAACAGUAGAAGGACCGAGUACGGCUCCGCAGUACAUGAGGAUCACCCAUGUGAUC | – | – | 533 nM | 286 nM | –
UUCGGCCUUUAGAAGGAUUGUAUACAUGAGGAUCACCCAUGUUGGUGAUACAGAUAUAUUCGGCAAUAGGAUAUAAGCAGGUGA | 826 nM | 598 nM | – | – | –
UAAAACGGAUCAGGAUAUGUGAAACUGAGUGCGUGAACACUCGCCUACAUGAGGAUCACCCAUGUACAGAAGGGAACUACUACA | – | – | 16.4 nM | 13.9 nM | –
AUGUGUAUUGAAGGAUAUGAAGCCGGCAUAAAAUCAGAAGGUCAACUAAUUACACAUGAGGAUCACCCAUGUGAUGACAUGCUU | 17.2 nM | 24.8 nM | – | – | –
GGGAUACAUGAGGAUCACCCAUGUCAGGAUAUCUUUUACCGGCACGACAAUCAUAUGAAGAGAAGGGACUAUAU | 35 nM | 31.9 nM | – | – | –
UAGUUGCAUACAUGAGGAUCACCCAUGUUUUAAUGGGUAACUAGAAGGUGUUGACGUUGGCUAAACAAGGAUAUAGUUCGUGCU | 43.3 nM | 46.5 nM | – | – | –
AGUUACAAUGUCAGGAUAUUGCUCCCACGACGGAACAAGAAGGGACAUGAGGAUCACCCAUGUUAGUCUUCGUC | 4.96 nM | 5.98 nM | – | – | –
AACAUGAGGAUCACCCAUGUCACAUACAAGUGGAGUUCUAUGAGAAGGGCGAAACGAAUGAGCACGCAGGAUAUCAGCGAUAAA | – | – | 13.5 nM | 11.3 nM | –
AACCAUCUCGGCGAUACCAGUGCCUACGAGUACAUGAGGAUCACCCAUGUAGGUGACCGACACCCUUGGCAGCGCGAUUGAGUCA | – | – | – | – | apparent Kd [2, 3]: 140 nM; apparent Kd [2, 4]: 70.6 nM
